Screening results as filed in PubChem.
VIM-2 inh – blocks Pseudomonas aeruginosa VIM-2 metallo-beta-lactamase; 290,000 tested, 0.89% active; purified VIM-2, nitrocefin hydrolysis, epi-absorbance fluorescence; inhibition, % at 5.6 µM;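 active = inhibition above the mean of all tested compounds plus 3 SD, cutoff set per screening run, cut at about 7.5% in these data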;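 note: red hydrolysis product quenches plate fluorescence so inhibitors raise well fluorescence; 0% = enzyme with DMSO and 100% = DMSO without enzyme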
IMP-1 inh – blocks Pseudomonas aeruginosa IMP-1 metallo-beta-lactamase; 290,000 tested, 0.45% active; AID 1556; inhibition, % at 5.6 µM; purified IMP-1, nitrocefin hydrolysis, epi-absorbance fluorescence;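 active = inhibition above the mean plus 3 SD of all compounds in the same screening run, cut at about 4.5% in these data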;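 note: 0% = IMP-1 with DMSO and 100% = DMSO wells lacking enzyme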
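Assay system: purified IMP-1; Quantity: IMP-1 0.2 nM before substrate addition; Medium: HEPES buffer pH 7.1 with ZnSO4 and Brij 35; Incubation: 15 min enzyme–compound preincubation, then 25 min nitrocefin reaction, 25 °C; Signal: fluorescence quenching readout, ex 480/em 530 nm; Controls: DMSO with and without IMP-1; Repeats: singlicate testing.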
RanGTP-Imp inh – inhibitors of RanGTP-importin-beta interaction, primary screen, biochemical, FRET, CFP-Ran, YFP-importin-beta, homogeneous | cell-free CFP-Ran/YFP-importin-beta FRET ratio | inhibition, % (test concentration not listed) | 300,000 tested, 1.1% active;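 active = more than half of the replicate wells show a fall in the fluorescence ratio signal beyond about 16%, limit read from the data, passing the limit was not always enough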;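 note: 0% = DMSO wells and 100% = Ran loaded with GDP instead of GTP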
Runt-CBFb FRET – inhibitors of human RUNX1 Runt domain binding to CBFb | Cerulean-Runt/Venus-CBFb FRET ratio 530/480, 1 h | inhibition, % at 20 µM | 220,000 tested, 0.46% active | AID 1496;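 active = inhibition over about 50% at 20 µM in the single-dose screen, limit read from the data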;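 note: 0% = DMSO wells and 100% = excess unlabeled CBFb competitor control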
Target sequence (Q01196 whole entry, looked up, the tested form may be a part): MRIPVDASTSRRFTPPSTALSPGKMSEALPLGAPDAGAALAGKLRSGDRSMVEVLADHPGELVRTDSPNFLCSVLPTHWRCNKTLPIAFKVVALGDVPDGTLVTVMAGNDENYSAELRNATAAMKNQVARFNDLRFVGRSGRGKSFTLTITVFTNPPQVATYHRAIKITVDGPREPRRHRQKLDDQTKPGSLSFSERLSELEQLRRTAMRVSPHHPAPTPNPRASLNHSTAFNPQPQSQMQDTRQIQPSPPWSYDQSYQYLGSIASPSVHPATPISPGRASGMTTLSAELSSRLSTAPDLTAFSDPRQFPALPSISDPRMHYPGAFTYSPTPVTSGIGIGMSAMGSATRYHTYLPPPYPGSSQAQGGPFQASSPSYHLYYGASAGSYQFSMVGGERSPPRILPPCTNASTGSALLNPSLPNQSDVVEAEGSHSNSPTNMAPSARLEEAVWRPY
Target sequence (Q13951 whole entry, looked up, the tested form may be a part): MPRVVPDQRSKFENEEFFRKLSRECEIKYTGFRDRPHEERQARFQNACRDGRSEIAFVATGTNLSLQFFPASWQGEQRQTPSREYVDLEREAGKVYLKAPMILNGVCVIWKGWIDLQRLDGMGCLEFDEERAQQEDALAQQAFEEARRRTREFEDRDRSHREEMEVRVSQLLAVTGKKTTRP
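Reagent – Venus-CBFb binding partner, 100 nM · Assay system – Cerulean-tagged RUNX1 Runt domain (FRET donor) fusion protein · Input – 100 nM per protein · Incubation – two 1 h room-temperature incubations shielded from light · Measured by – FRET fluorescence · Medium – Tris buffer pH 7.5 with salts and BSA · Benchmarks – unlabeled CBFb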
Runt-SMMHC FRET – blocks binding of human RUNX1 Runt domain to CBFb-SMMHC. Q01196+Q13951. Cerulean-Runt/Venus-CBFb-SMMHC FRET ratio 530/480, 1 h. inhibition, % at 20 µM. 220,000 tested, 0.74% active. AID 1434;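 active = mean inhibition across duplicate retests at 20 µM reaching about 50%, limit read from the data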;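 note: 0% = DMSO wells and 100% = wells with excess untagged CBFb-SMMHC; inhibitors lower the FRET ratio by blocking Runt binding to CBFb-SMMHC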
Active calls of the source: *; u = inconclusive; x = not tested or not shown. A selection: hits, their analogues and other compounds. The true share with any hit is near 2.6%.

SMILES	VIM-2 inh	IMP-1 inh	RanGTP-Imp inh	Runt-CBFb FRET	Runt-SMMHC FRET
COc1ccc(CN(CC(=O)NCC2CCCO2)C(=O)CCC(=O)Nc2nccs2)cc1 (stereo not given)	1	0	1	x	x
CC(=O)N1c2ccc(S(=O)(=O)NCc3ccco3)cc2CC1C (stereo not given)	-2	-2	u	x	x
O=C(O)c1ccc(N/N=C/c2ccc(-c3ccc(Br)cc3)o2)cc1	-3	-3	70*	x	x
Cc1cc(C)cc(N2CC(C)Cn3c2nc2c3c(=O)[nH]c(=O)n2C)c1 (stereo not given)	8.6*	-5	0	x	x
Cc1ccc2nc3c(cc(C#N)c(=O)n3CCN3CCOCC3)c(=O)n2c1	x	x	x	146*	63*
COc1ccc(CCNC(=O)C(=O)NCC2OCCN2S(=O)(=O)c2cc(F)ccc2F)cc1OC (stereo not given)	-4	-3	-2	x	x
Cc1cc(Nc2ccc(O)cc2)n2c(nc3ccccc32)c1C#N	0	-2	2	2	0
Nc1nc(NCCCN2CCOCC2)nc(Nc2ccc(F)cc2)c1[N+](=O)[O-]	8.1*	0	1	-2	-6
O=C(O)c1nccnc1C(=O)Nc1ccc(Cl)cn1	-3	-2	1	x	x
CCc1ccc(Nc2cc(C)nc3nc(C)nn23)cc1	7	-5	0	-2	3
Cc1cc(C)c(S(=O)(=O)N2CCN(C(=O)C(C)Cn3cncn3)CC2)c(C)c1 (stereo not given)	0	-4	-4	x	x
O=C(Nc1cccc(NC(=O)c2ccco2)c1)c1ccc([N+](=O)[O-])cc1	-2	-2	75*	0	-2
Cc1cc(=O)oc2cc(NC(=O)c3ccc(OC(F)F)cc3)ccc12	1	8.7*	-1	x	x
CC(Oc1ccc2ccc(=O)oc2c1)C(=O)NC1CC(C)(C)NC(C)(C)C1 (stereo not given)	0	-2	1	x	x
COc1ccc2c(c1)cc(C(=O)N[C@@H](CCSC)C(=O)N1CCC[C@H]1C(=O)O)n2C	12*	-3	0	x	x
COc1ccc(C(=O)Nc2ccc(NC(=O)c3cc(OC)c(OC)c(OC)c3)cn2)cc1	-4	-4	1	x	x
COCc1ccc(C(=O)N2CCCC(Nc3ccc(C(C)C)cc3)C2)o1 (stereo not given)	-1	-2	-2	x	x
COC(=O)c1cc(S(=O)(=O)NCc2ccc(Br)cc2)c[nH]1	0	0	4	x	x
COC(=O)c1ccccc1NC(=O)NC1CCN(Cc2ccccc2)CC1	-2	-3	-1	91*	-3
Cn1cnnc1Sc1ccc(/C=C(\CCC(=O)O)c2nc3ccccc3s2)cc1[N+](=O)[O-]	4	0	-3	1	-5
COc1ccc(C2=Nn3c(nnc3-c3ccco3)SC2)cc1	9.8*	-3	1	0	-4
Cc1c(CCO)c(=O)[nH]n1S(=O)(=O)c1ccc(F)cc1	-1	-4	-3	x	x
Cc1csc(SCC(=O)O)n1	0	-1	2	114*	9
CN(CCO)c1cc(N(C)CCO)c([N+](=O)[O-])cc1[N+](=O)[O-]	-3	-4	-2	-1	-7
COc1cccc2sc3ccc(C#CC4(N)CCCCC4)cc3c(=O)c12	9.0*	-2	55*	x	x
SMILES	VIM-2 inh	IMP-1 inh	RanGTP-Imp inh	Runt-CBFb FRET	Runt-SMMHC FRET
O=C(O)C(=O)/C(=C\c1ccsc1)c1ccc2ccccc2n1	7	-3	20*	x	x
O=C(CSc1nncn1-c1cccnc1)Nc1cccc(C(F)(F)F)c1	-2	-4	-6	x	x
CC(Oc1ccc2c3c(c(=O)oc2c1)CCCC3)C(=O)NCc1ccccn1 (stereo not given)	8.5*	1	4	x	x
CCC1CCC(N2CCN(c3ccc([N+](=O)[O-])cc3)CC2)CC1 (stereo not given)	1	-1	1	x	x
O=C(O)c1nn2c(C(F)(F)F)cc(-c3cccs3)nc2c1Cl	0	-4	-4	-6	-17
CN(c1nc2ccccc2n2c(C3CC3)nnc12)S(=O)(=O)c1ccccc1	-1	-3	-2	1	1
CCn1nc(NC(=O)C2CCCO2)c2cc3cc(C)ccc3nc21 (stereo not given)	2	1	44*	30	45
c1ccc(-c2nnc(-c3ccncc3)o2)cc1	1	-4	0	0	1
Cc1ccc(CN2CCC(CNC(=O)c3ccc(NC(=O)C4=CSCCO4)cc3)CC2)cc1	-1	-1	5	x	x
Cc1cc(O)c(CN(C)C)c2c1C(=O)/C(=C/c1ccco1)O2	-3	-1	-46	x	x
Cc1ccc2c3c(cccc13)-c1ccccc1C2=O	-2	-3	64*	19	63*
Cc1ccc(-c2nn(CC(=O)O)c(=O)c3ccccc23)cc1	-2	1	-2	-1	-1
CC1Cc2cc(/C(O)=C3/C(=O)C(=O)N(CCN4CCOCC4)C3c3ccc(N(C)C)cc3)ccc2O1 (stereo not given)	-1	-2	30*	x	x
Cn1c(SCc2ccccc2C#N)nc2ccccc2c1=O	6	0	7	x	x
Nc1nc(-c2cccs2)c(-c2cccs2)s1	-2	16*	-2	x	x
O=C(NCCN1CCOCC1)c1ccc2c(c1)N(Cc1ccccc1F)C(=O)c1ccccc1S2(=O)=O	-1	-1	3	x	x
COc1ccc(N2CSC3=C(C#N)C(c4cccc(OC)c4OC)CC(=O)N3C2)cc1 (stereo not given)	1	-2	2	15	33
CCc1ccc(/C=C2\Oc3c(ccc(O)c3CN3CCN(C)CC3)C2=O)cc1	2	-2	u	-10	81*
O=C(NCC1CCCO1)c1cc2ccccc2nc1Cl (stereo not given)	-2	-3	7	1	-2
Cc1cccn2c(=O)c3cc(C(=O)N(C)C)n(C)c3nc12	6	-1	-5	-11	-24
Nc1c(C(=O)c2ccc(Cl)cc2)sc2nsc(SCCN3CCOCC3)c12	3	0	-96	-87	-146
Nn1c(COc2ccccc2F)nnc1SCC(=O)NC1CCCCC1	x	x	-4	x	x
CCN1C(=NCCc2cccs2)N[C@@H](c2cccs2)C(C(=O)OC)=C1C	0	1	31*	x	x
O=[N+]([O-])c1ccc2c(c1)N([O-])C1(CCCCC1)[N+]2=O	-4	-3	x	26	73*
COc1ccc(N(CC(=O)O)S(=O)(=O)c2ccc(C)cc2)cc1Cl	11*	-1	x	3	-7
CNCC(=O)N(CC(C)C)c1c(N)n(CC(C)C)c(=O)[nH]c1=O	-2	-2	2	8	56*
Fc1ccccc1CSc1nncn1NCc1cccs1	-3	4.8*	-4	-1	4
